Screening results (PubChem)
The entries come from a sample that favours hits as a whole.
PKD1 kinase inh = inhibitors of human PKD1 kinase | Q15139 | PKD1 kinase fluorescence polarization assay | inhibition, % (test concentration not listed) | 200,000 compounds, 0.056% hits | AID 797
ABCG2 inh = blocks JC-1 efflux by human ABCG2 transporter. Q9UNQ0. IgMXP3 cells, flow cytometry. inhibition, % at 6.6 µM. 190,000 compounds, 0.1% hits;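 active = inhibition above 80%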;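 also: 0% = DMSO and 100% = nicardipine control wells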
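test system = two drug-resistant human cell lines, ABCG2 and ABCB1 | amount = 3 million cells/mL final, two lines in 1:1 ratio | reagent = JC-1 transporter substrate | doses = one concentration, 6.6 µM final | incubation = 10 min at 25 °C | signal = flow cytometric JC-1 green MFI at 530 nm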
L major viab = Leishmania major promastigote growth inhibition; inhibition, % at 10 µM; 200,000 compounds, 9% hits; Leishmania major promastigotes, resazurin fluorescence viability; AID 1063;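 also: promastigotes grown with compound for 44 hours at 28 °C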
Avidin fluor = compound fluoresces at 488/530 nm on avidin beads | compound fluorescence 488/530 nm, flow cytometry; stronger effect = higher value | fluorescence (KMESF) at 10 µM | 220,000 compounds, 0.38% hits; in the data active = fluorescence above about 47
ABCB1 block = blocks JC-1 efflux by human ABCB1 transporter; CCRF-Adr cells, flow cytometry; 190,000 compounds, 0.067% hits; P08183; inhibition, % at 6.6 µM; in the data active = inhibition above about 40%;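 also: 0% = vehicle and 100% = reference inhibitor; higher value means more JC-1 retained so stronger ABCB1 efflux block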
Target sequence (P08183 whole entry, looked up): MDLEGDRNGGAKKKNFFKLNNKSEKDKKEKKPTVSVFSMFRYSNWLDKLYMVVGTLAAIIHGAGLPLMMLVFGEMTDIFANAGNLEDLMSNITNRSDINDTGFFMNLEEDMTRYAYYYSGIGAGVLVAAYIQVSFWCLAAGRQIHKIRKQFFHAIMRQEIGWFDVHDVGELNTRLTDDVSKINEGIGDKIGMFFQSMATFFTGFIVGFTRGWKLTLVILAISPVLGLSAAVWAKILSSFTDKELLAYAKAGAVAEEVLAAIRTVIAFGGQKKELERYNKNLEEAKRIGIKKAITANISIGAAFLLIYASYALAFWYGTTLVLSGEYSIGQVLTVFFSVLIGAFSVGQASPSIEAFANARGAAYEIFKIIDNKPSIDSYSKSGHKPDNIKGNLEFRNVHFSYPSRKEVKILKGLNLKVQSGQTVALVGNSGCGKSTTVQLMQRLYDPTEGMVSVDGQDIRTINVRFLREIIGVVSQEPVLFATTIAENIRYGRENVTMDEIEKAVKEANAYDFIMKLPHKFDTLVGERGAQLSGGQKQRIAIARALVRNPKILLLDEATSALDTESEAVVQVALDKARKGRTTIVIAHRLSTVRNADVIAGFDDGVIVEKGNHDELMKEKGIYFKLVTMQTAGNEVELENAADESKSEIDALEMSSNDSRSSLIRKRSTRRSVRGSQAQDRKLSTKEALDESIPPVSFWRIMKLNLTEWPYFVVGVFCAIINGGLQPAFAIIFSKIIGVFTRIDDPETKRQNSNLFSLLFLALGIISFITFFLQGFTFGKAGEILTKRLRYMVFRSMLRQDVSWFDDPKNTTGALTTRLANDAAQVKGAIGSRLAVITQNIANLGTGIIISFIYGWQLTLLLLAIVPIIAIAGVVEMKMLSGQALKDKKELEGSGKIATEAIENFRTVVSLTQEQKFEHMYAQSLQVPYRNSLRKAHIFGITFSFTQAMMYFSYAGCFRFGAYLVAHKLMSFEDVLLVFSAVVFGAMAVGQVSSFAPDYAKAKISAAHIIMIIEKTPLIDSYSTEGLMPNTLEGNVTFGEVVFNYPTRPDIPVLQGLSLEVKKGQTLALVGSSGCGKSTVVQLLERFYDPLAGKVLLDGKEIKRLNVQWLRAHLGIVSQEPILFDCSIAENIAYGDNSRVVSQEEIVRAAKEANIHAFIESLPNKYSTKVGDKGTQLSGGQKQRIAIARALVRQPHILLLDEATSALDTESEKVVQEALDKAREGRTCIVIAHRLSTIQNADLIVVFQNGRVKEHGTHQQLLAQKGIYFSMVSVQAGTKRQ
GSH bead fluor = compound fluoresces at 488/530 nm on GSH beads; GSH beads flow cytometry, compound fluorescence 488/530 nm; stronger effect = higher value; fluorescence (KMESF) at 10 µM; 190,000 compounds, 0.25% hits; in the data active = fluorescence above about 89;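 also: glutathione beads carrying GST-tagged Bcl family fusion proteins plus one bare bead set; values are compound well signal with DMSO vehicle wells as background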
Numbers without * were called inactive; / = not tested or not shown. Rule as the data show it, unless noted: active = inhibition above about 50%; inactive = the rest.

SMILES | PKD1 kinase inh | ABCG2 inh | L major viab | Avidin fluor | ABCB1 block | GSH bead fluor
CC1(C2CC(C(F)(F)F)n3nc(C(=O)O)cc3N2)CC1 (configuration not stated) | -3.9 | 0.2 | -10.4 | 10 | -0.2 | 19
CCN(c1cccc(C)c1)C(C(=O)Nc1ccc(OC)cc1)c1cc2c(cc1[N+](=O)[O-])OCO2 (configuration not stated) | -10.1 | 3.2 | 78.5* | 13 | 9.3 | 8
COc1ccc(C(=O)c2coc(-c3ccccc3C(=O)O)c2C(=O)O)cc1 | -2.4 | 1.8 | -2.2 | 4 | 0.2 | 10
O=C1CC(/C=C/c2ccncc2)=Nc2ccccc2N1 | -2.2 | 2.0 | 65.5* | 99* | 0.1 | 24
O=C(NNS(=O)(=O)c1ccc(F)cc1)C1CCN(Cc2cccc(F)c2)CC1 | -6.9 | 0.8 | 85.8* | 24 | 0.7 | 11
O=C(O)c1cccc(-c2ccc(/C=N/NC(=O)c3cccnc3)o2)c1 | 5.8 | -1.0 | -3.2 | 6 | -0.3 | 8
CCOC(=O)c1c(NC(=O)C[n+]2ccc(N(C)C)cc2)sc(C)c1C | -3.2 | 4.4 | 84.0* | 9 | -0.7 | 13
CCOC(=O)/C(C#N)=C/Nc1ccccc1OC(F)(F)F | / | / | / | 105* | / | /
NNc1ncnc2scc(-c3ccc(Cl)cc3)c12 | 6.1 | 1.2 | 68.3* | 2 | 0.6 | 9
CCOC(=O)c1c(-c2ccccc2)oc2ccc(O)c(CN(C)C)c12 | 1.7 | 0.2 | 100.1* | 11 | 0.2 | 25
O=C(O)CCC(CNS(=O)(=O)c1ccccc1)C(F)(F)F (configuration not stated) | -3.1 | 0.8 | -9.6 | 27 | 0.3 | 19
CCOc1cccc(C(=O)NC(c2ccccc2)C(C)C)c1 (configuration not stated) | -5.0 | 25.5 | 57.0* | 9 | 0.2 | 16
CCCOc1ccc(C(=O)C(CN2CCOCC2)c2ccccc2)cc1 (configuration not stated) | -6.6 | 3.1 | 100.4* | 23 | 1.0 | 15
CNC(=O)c1[nH]cnc1C(=O)Nc1ccccc1C | 4.7 | 1.8 | 4.1 | 5 | -0.2 | 12
CCn1c(COc2cccc(C)c2C)nnc1SCC(=O)N1CCN(c2ccc(OC)cc2)CC1 | 8.7 | 6.8 | 2.3 | 23 | 2.4 | 10
C=CCNC(=S)NCc1cccnc1 | -7.9 | -1.6 | 80.0* | 14 | -0.5 | 5
O=C(NNS(=O)(=O)c1ccc2ccccc2c1)C1CCN(Cc2ccccc2)CC1 | -3.4 | 0.3 | 42.2 | 14 | 0.1 | 28
Cc1cn2c(N)c(C=C3C=C(Cl)C(=O)C(Cl)=C3)c(=O)nc2s1 | -8.8 | 3.6 | 1.9 | 179* | 4.5 | 13
O=C1CC(N2CCC(c3nc4ccccc4s3)CC2)C(=O)N1 (configuration not stated) | -8.0 | 0.9 | 2.3 | 11 | 0.3 | 24
COc1ccc(N2CCN(c3nc(NCCO)nc(N4CCOCC4)n3)CC2)cc1 | -3.7 | 1.7 | 5.5 | 11 | 0.4 | 12
CN1CCc2c1nc1ccccc1c2N=C1CCCN1Cc1ccccc1 | -6.2 | 4.7 | 25.9 | 9 | / | 10
CC1Cc2ccccc2N1CC(=O)NCc1ccccc1Cl (configuration not stated) | 1.6 | 0.4 | 4.9 | 4 | 0.2 | 9
CCOc1ccc(NC(=O)C2C3CC/C=C\CCC32)cc1 (configuration not stated) | / | / | / | 9 | / | /
C=CCNC(=S)Nc1cc(S(=O)(=O)N2CCOCC2)ccc1-n1cncn1 | 0.3 | -4.2 | 33.2 | 6 | -0.7 | 16
CCc1cccc(CC)c1NC(=S)N1CCn2cccc2C1c1cccnc1 (configuration not stated) | 4.2 | 0.8 | 82.9* | 9 | 0.5 | 7
SMILES | PKD1 kinase inh | ABCG2 inh | L major viab | Avidin fluor | ABCB1 block | GSH bead fluor
CC(=O)Nc1ccc(S(=O)(=O)N2CCN(c3cc(C)ccc3C)CC2)cc1 | -7.1 | 0.3 | -4.9 | 7 | 0.2 | 19
Nc1c(C(=O)NCc2ccco2)sc2nc(N3CCOCC3)c3c(c12)CCCC3 | -0.1 | 5.5 | 12.7 | 62* | 0.9 | 9
O=C(N/N=C/c1ccc([N+](=O)[O-])s1)c1ccccc1 | -6.4 | 12.7 | 100.2* | 14 | 0.9 | 8
Cc1cc(C)c2oc(C(=O)N(Cc3ccccc3)C3CCS(=O)(=O)C3)cc(=O)c2c1 (configuration not stated) | / | / | / | 12 | / | /
CCOC(=O)c1c(CSCc2ccccc2)oc2ccc(O)c(CN(C)C)c12 | / | / | / | 3 | / | /
O=C(COC(=O)CNC(=O)c1ccc(Cl)cc1)Nc1cccc(S(=O)(=O)N2CCCC2)c1 | / | / | / | 9 | / | /
CCS(=O)(=O)C(=C(Nc1ccc(OC)cc1)Nc1ccc(OC)cc1)S(=O)(=O)CC | -0.5 | 4.1 | 1.3 | 13 | 1.6 | 7
COc1cc(/C=N/NC(=O)CN2CCOCC2)ccc1OCc1ccccc1 | -12.5 | 1.2 | -3.3 | 4 | -0.3 | 19
CC(C)CN(C(=O)CN1CCc2ccccc21)c1c(N)n(CC(C)C)c(=O)[nH]c1=O | -6.0 | 0.9 | -2.6 | 8 | 0.5 | 16
COc1ccc(Cl)cc1NC(=O)N1CCN(CCc2ccccc2)CC1 | -0.7 | 3.4 | 1.1 | 7 | 0.9 | 31
COc1ccc(-n2c(COc3cccc4ccccc34)nnc2SCC(=O)NCc2ccco2)cc1 | -4.6 | -0.8 | 98.4* | 7 | -0.5 | 35
COc1ccc(CCNc2nc(=S)[nH]c3cc(OC)c(OC)cc23)cc1OC | -4.6 | -1.9 | 9.8 | 14 | -0.7 | 0
C=CCOc1ccc(C2C(C#N)=C(N)N(Nc3ccccc3)C3=C2C(=O)CC(C)(C)C3)cc1OC (configuration not stated) | 7.4 | 3.5 | 89.3* | 35 | 1.3 | 17
c1ccc(CCCNCC2COc3ccccc3O2)cc1 (configuration not stated) | -13.0 | 0.5 | 91.1* | 15 | 0.2 | 11
Cc1c(/C=N/NC(=O)CNc2ccccc2)c2ccccn2c1C(=O)c1ccncc1 | 10.4 | 2.8 | 99.5* | 1 | 0.9 | 7
N#Cc1ccc(Cl)cc1NC(=O)COC(=O)c1ccc2c(c1)OCCO2 | 4.5 | 2.5 | -2.6 | 66* | 0.4 | 16
C#CCn1c(=NC(=O)c2cc(-c3cccs3)nc3ccccc23)sc2cc(S(N)(=O)=O)ccc21 | -13.9 | -1.6 | -4.6 | 0 | -0.7 | 5
O=C(CSC1=NCCN1)NC(c1ccccc1)c1ccccc1 | -9.2 | 7.9 | 93.6* | 13 | -0.1 | 15
O=C(c1cc(-c2ccncc2)nc2ccc(Cl)cc12)N1CCN(Cc2ccc3c(c2)OCO3)CC1 | -2.8 | 1.7 | 81.3* | 9 | 1.3 | 18
COc1ccccc1NC(=O)Cn1c2ccccc2c2nc3n(c(=O)c21)CCS3 | 5.3 | -0.1 | 17.9 | 8 | 3.2 | 12
O=C(/C=C/Sc1ccccc1)c1ccc(Cl)cc1 | -4.5 | 0.5 | 92.0* | 6 | 0.0 | 6
CCOC(=O)C1CCC2(CC1)C(C#N)=C(N)Oc1n[nH]c(C)c12 (configuration not stated) | -0.2 | -0.4 | -8.9 | 21 | 0.1 | 21
Cc1ccc(C(=O)c2c(C)oc3c2C(=O)C(=O)c2ccccc2-3)cc1 | 5.5 | 2.1 | 100.4* | 23 | 1.0 | 7
COc1ccc(C(=O)NCC(=O)OCC(=O)Nc2sccc2C#N)cc1OC | -1.6 | 13.2 | -5.7 | 12 | -0.1 | 12
COc1ccc(-n2c(C)nc3cc(C(=O)O)ccc32)cc1 | -2.7 | -1.1 | -0.8 | 9 | -0.3 | 31
